Assay results published in ChEMBL document CHEMBL3525963, “Tissue distribution and elimination of [14C]apixaban in rats” (Drug Metab Dispos, 2011).

Key:
Set-up in all cases: dose 5 mg/kg, dosed compound name [14C]-apixaban, route oral
Conditions in all cases: in vivo
Lung = experiment: Biodistribution in male Sprague-Dawley rat lung at 5 mg/kg, po administered as single dose measured after 8 hrs; format: ADME, organism-based
Summary of the method: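 [14C]apixaban (1.0 mg/mL, 20 μCi/mL) in 0.5% Tween 80 in Labrafil, given by oral gavage at 100 μCi/kg to male rats (225-252 g) fasted overnight through 4 h post-dose. One rat per time point. Carcasses frozen in hexane/dry ice and cut into 40 µm sagittal sections. QWBA read on phosphor plates against [14C]glucose standards, reported as µg eq/g. LLOQ 0.037 µg eq/g.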

Brain = experiment: Biodistribution in female Sprague-Dawley rat brain at 5 mg/kg, po administered as single dose measured after 72 hrs; format: ADME, organism-based
Summary of the method: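 [14C]Apixaban (1.0 mg/mL, 20 μCi/mL in 0.5% Tween 80 in Labrafil) given as a single oral gavage of 5 mg/kg (100 μCi/kg) to fasted female SD rats, one rat per time point. Carcasses were frozen in hexane/dry ice and cut into 40 µm sagittal sections for QWBA against [14C]glucose standards. Brain radioactivity is reported as µg eq/g, with LLOQ 0.037 µg eq/g.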

Rattus norvegicus [1] = experiment: Biodistribution in pregnant Sprague-Dawley rat salivary gland at 5 mg/kg, po administered as single dose measured after 8 hrs; format: ADME, organism-based
Spleen [2] = experiment: Biodistribution in pregnant Sprague-Dawley rat spleen at 5 mg/kg, po administered as single dose measured after 4 hrs; format: ADME, organism-based
Thymus = experiment: Biodistribution in pregnant Sprague-Dawley rat thymus at 5 mg/kg, po administered as single dose measured after 4 hrs; format: ADME, organism-based
Rattus norvegicus [3] = experiment: Biodistribution in fetal kidney of pregnant Sprague-Dawley rat at 5 mg/kg, po administered as single dose measured after 0.5 hrs; format: ADME, organism-based
Summary of the method: (§1)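 Pregnant rats, 270-319 g and fasted overnight, received [14C]apixaban by oral gavage at 100 μCi/kg in 0.5% Tween 80/Labrafil. One dam per time point was euthanized and frozen in hexane/dry ice. Fetal tissue radioactivity was measured by QWBA on 40 µm sagittal sections calibrated with [14C]glucose standards. Values are in µg eq/g, with LLOQ 0.037 μg eq/g.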

Rattus norvegicus [4] = experiment: Biodistribution in male Sprague-Dawley rat bone marrow at 5 mg/kg, po administered as single dose measured after 24 hrs; format: ADME, organism-based
Summary of the method: (§2)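 Fasted male SD rats (225-252 g) each received one oral gavage dose of [14C]apixaban, 5 mg/kg (100 μCi/kg), in 0.5% Tween 80/Labrafil vehicle. One rat was killed per time point, from 0.5 to 168 h. Frozen carcasses were cut into 40 µm sagittal whole-body sections and read by QWBA phosphor imaging against [14C]glucose calibrants. Results are in µg apixaban eq/g; BLQ <0.037 µg eq/g.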

Rattus norvegicus [5] = experiment: Biodistribution in pregnant Sprague-Dawley rat brown fat at 5 mg/kg, po administered as single dose measured after 1 hr; format: ADME, organism-based, Brown adipose tissue
Liver = experiment: Biodistribution in male Sprague-Dawley rat liver at 5 mg/kg, po administered as single dose measured after 72 hrs; format: ADME, organism-based; summary of the method: as §2
Pancreas = experiment: Biodistribution in female Sprague-Dawley rat pancreas at 5 mg/kg, po administered as single dose measured after 72 hrs; format: ADME, organism-based
Summary of the method: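 Quantitative whole-body autoradiography was run after a single 5 mg/kg (100 μCi/kg) oral gavage to fasted female or pregnant SD rats, one rat per time point. Carcasses were frozen in hexane/dry ice, and 40 µm sagittal sections were dried at −20°C for at least 48 h. Sections were exposed to a phosphor plate alongside [14C]glucose standards (0.001–6.5 µCi/g). Results are µg eq/g, with LLOQ 0.037 µg eq/g.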

Spleen [6] = experiment: Biodistribution in female Sprague-Dawley rat spleen at 5 mg/kg, po administered as single dose measured after 1 hr; format: ADME, organism-based
Summary of the method: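 [¹⁴C]Apixaban given by oral gavage at 5 mg/kg (100 μCi/kg) in 0.5% Tween 80 in Labrafil (1.0 mg/mL dosing solution) to rats fasted overnight through 4 h post-dose. One rat per time point; carcass frozen in hexane/dry ice. Quantitative whole-body autoradiography used 40 µm sagittal sections and a phosphor imaging plate calibrated with [¹⁴C]glucose standards (0.001–6.5 μCi/g). Read-out in µg eq apixaban/g; LLOQ 0.037 μg eq/g.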

Rattus norvegicus [7] = experiment: Biodistribution in fetal blood of pregnant Sprague-Dawley rat at 5 mg/kg, po administered as single dose measured after 1 hr; format: ADME, organism-based; summary of the method: as §1
Rattus norvegicus [8] = experiment: Biodistribution in fetal brain of pregnant Sprague-Dawley rat at 5 mg/kg, po administered as single dose measured after 4 hrs; format: ADME, organism-based
Summary of the method: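 Pregnant SD rats received a single oral gavage of [14C]apixaban at 5 mg/kg (100 μCi/kg; 1.0 mg/mL, 20 μCi/mL in 0.5% Tween 80/Labrafil) after fasting, one dam per time point. Frozen carcasses were cut into 40 µm sagittal sections and read by phosphor-imaging QWBA against [14C]glucose standards. Fetal tissue radioactivity is reported as µg eq/g, with LLOQ 0.037 µg eq/g.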

Heart = experiment: Biodistribution in pregnant Sprague-Dawley rat heart at 5 mg/kg, po administered as single dose measured after 0.5 hrs; format: ADME, organism-based

Radiolabel recovery (Lung): 0.14 ugequiv/g
Radiolabel recovery (Brain): < 0.037 ugequiv/g
Radiolabel recovery (Rattus norvegicus [1]): 0.08 ugequiv/g
Radiolabel recovery (Spleen [2]): 0.47 ugequiv/g
Radiolabel recovery (Thymus): 0.54 ugequiv/g
Radiolabel recovery (Rattus norvegicus [3]): 0.24 ugequiv/g
Radiolabel recovery (Rattus norvegicus [5]): 0.95 ugequiv/g
Radiolabel recovery (Liver): Not detected assumed BLQ
Radiolabel recovery (Spleen [6]): 0.35 ugequiv/g
Radiolabel recovery (Rattus norvegicus [7]): 0.31 ugequiv/g
Radiolabel recovery (Rattus norvegicus [8]): 0.06 ugequiv/g
Radiolabel recovery (Heart): 0.68 ugequiv/g
SMILES: COc1ccc(-n2nc(C(N)=O)c3c2C(=O)N(c2ccc(N4CCCC[14C]4=O)cc2)CC3)cc1
Radiolabel recovery (Rattus norvegicus [4]): Not sampled as not visualised in autoradiograph
Radiolabel recovery (Pancreas): Not sampled as not visualised in autoradiograph
